In ChEMBL document CHEMBL1148485, “Synthesis and biological evaluation of new selective cytotoxic cyclolignans derived from podophyllotoxin” (J Med Chem, 2004):

How the values were obtained:
A549 = test: In vitro cytotoxicity against A-549 (human lung carcinoma) cell line.; type: functional, cell-based
HT-29 = test: In vitro cytotoxicity against HT-29 (human colon carcinoma) cell line.; type: functional, cell-based
[1] = Selectivity index is the ratio of IC50 of P-388 cell line to that of HT-29; type: functional
P388 = test: Tested in vitro for antineoplastic activity against P-388 (lymphoid neoplasm from DBA/2 mouse) tumor cell line; type: functional, cell-based
Method in brief: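 P-388 cells seeded at 1 × 10^4 cells/well in MEM–10% FCS containing graded compound concentrations. Incubated 4 days at 37 °C, 10% CO2, 98% humidity. Inhibition scored by inverted microscopy against untreated controls, which were kept in exponential growth. Mean of duplicate wells.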

SK-MEL-28 = test: Tested in vitro for antineoplastic activity against MEL-28 (human melanoma) tumor cell line; type: functional, cell-based
Method in brief: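 MEL-28 cells seeded at 2 × 10^4 cells/well in MEM–10% FCS containing graded compound concentrations. Incubated 4 days at 37 °C, 10% CO2, 98% humidity. Stained with crystal violet and inhibition judged against untreated controls, which were kept in exponential growth. Mean of duplicate wells.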

HeLa [2] = test: Tested for effect of compound on S cell cycle phase and apoptosis in HeLa cells at a dose of 10E-7 for 72 hr; type: functional, Homo sapiens
Method in brief: (§1)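 HeLa cells grown in DMEM with 10% heat-inactivated FCS, 2 mM L-glutamine, penicillin and gentamicin at 37 °C, 5% CO2. Exposed to compound at 10^-6 to 10^-8 M for 24, 48 or 72 h, untreated controls run in parallel. (3-5) × 10^5 cells fixed overnight in 70% ethanol at 4 °C, then RNase A plus propidium iodide. Phase fractions measured by flow cytometry, with sub-G1 (hypodiploid) cells counted as apoptotic. Three independent experiments.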

HeLa [3] = test: Tested for effect of compound on G2/M cell cycle phase and apoptosis in HeLa cells at a dose of 10E-8 for 48 hr; type: functional, Homo sapiens; method in brief: as §1
HeLa [4] = test: Tested for effect of compound on S cell cycle phase and apoptosis in HeLa cells at a dose of 10E-7 for 24 hr; type: functional, Homo sapiens; method in brief: as §1
HeLa [5] = test: Tested for effect of compound on Sub-G1 cell cycle phase and apoptosis in HeLa cells at a dose of 10E-7 for 48 hr; type: functional, Homo sapiens; method in brief: as §1
HeLa [6] = test: Tested for effect of compound on S cell cycle phase and apoptosis in HeLa cells at a dose of 10E-7 for 48 hr; type: functional, Homo sapiens; method in brief: as §1
HeLa [7] = test: Tested for effect of compound on G0/G1 cell cycle phase and apoptosis in HeLa cells at a dose of 10E-7 for 72 hr; type: functional, Homo sapiens
Method in brief: (§2)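 HeLa cells were grown in DMEM with 10% heat-inactivated FCS and 2 mM L-glutamine at 37 °C in 5% CO2. They were exposed to 10^-6 to 10^-8 M for 24, 48 or 72 h. Then (3-5)×10^5 cells were fixed overnight in 70% ethanol at 4 °C, PBS-washed, and given 1 mg/mL RNase A plus 20 µg/mL propidium iodide for 1 h at room temperature. DNA content was read by flow cytometry. Sub-G1 (hypodiploid) % counted as apoptotic. Untreated controls were run in parallel. Representative of three independent experiments.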

HeLa [8] = test: Tested for effect of compound on Sub-G1 cell cycle phase and apoptosis in HeLa cells at a dose of 10E-8 for 24 hr; type: functional, Homo sapiens; method in brief: as §1
HeLa [9] = test: Tested for effect of compound on G2/M cell cycle phase and apoptosis in HeLa cells at a dose of 10E-8 for 72 hr; type: functional, Homo sapiens; method in brief: as §1
HeLa [10] = test: Tested for effect of compound on S cell cycle phase and apoptosis in HeLa cells at a dose of 10E-6 for 24 hr; type: functional, Homo sapiens; method in brief: as §1
HeLa [11] = test: Tested for effect of compound on G2/M cell cycle phase and apoptosis in HeLa cells at a dose of 10E-6 for 72 hr; type: functional, Homo sapiens; method in brief: as §1
HeLa [12] = test: Tested for effect of compound on S cell cycle phase and apoptosis in HeLa cells at a dose of 10E-8 for 48 hr; type: functional, Homo sapiens; method in brief: as §1
HeLa [13] = test: Tested for effect of compound on G0/G1 cell cycle phase and apoptosis in HeLa cells at a dose of 10E-7 for 48 hr; type: functional, Homo sapiens; method in brief: as §2
HeLa [14] = test: Tested for effect of compound on G0/G1 cell cycle phase and apoptosis in HeLa cells at a dose of 10E-6 for 24 hr; type: functional, Homo sapiens; method in brief: as §2
HeLa [15] = test: Tested for effect of compound on G2/M cell cycle phase and apoptosis in HeLa cells at a dose of 10E-7 for 48 hr; type: functional, Homo sapiens; method in brief: as §1
HeLa [16] = test: Tested for effect of compound on S cell cycle phase and apoptosis in HeLa cells at a dose of 10E-8 for 24 hr; type: functional, Homo sapiens; method in brief: as §1
HeLa [17] = test: Tested for effect of compound on S cell cycle phase and apoptosis in HeLa cells at a dose of 10E-6 for 48 hr; type: functional, Homo sapiens; method in brief: as §1
HeLa [18] = test: Tested for effect of compound on G0/G1 cell cycle phase and apoptosis in HeLa cells at a dose of 10E-8 for 48 hr; type: functional, Homo sapiens; method in brief: as §2
HeLa [19] = test: Tested for effect of compound on Sub-G1 cell cycle phase and apoptosis in HeLa cells at a dose of 10E-6 for 24 hr; type: functional, Homo sapiens; method in brief: as §1
HeLa [20] = test: Tested for effect of compound on G0/G1 cell cycle phase and apoptosis in HeLa cells at a dose of 10E-6 for 48 hr; type: functional, Homo sapiens; method in brief: as §2
HeLa [21] = test: Tested for effect of compound on Sub-G1 cell cycle phase and apoptosis in HeLa cells at a dose of 10E-7 for 72 hr; type: functional, Homo sapiens; method in brief: as §1
HeLa [22] = test: Tested for effect of compound on G2/M cell cycle phase and apoptosis in HeLa cells at a dose of 10E-6 for 24 hr; type: functional, Homo sapiens; method in brief: as §2
HeLa [23] = test: Tested for effect of compound on G0/G1 cell cycle phase and apoptosis in HeLa cells at a dose of 10E-8 for 72 hr; type: functional, Homo sapiens; method in brief: as §2
HeLa [24] = test: Tested for effect of compound on Sub-G1 cell cycle phase and apoptosis in HeLa cells at a dose of 10E-6 for 72 hr; type: functional, Homo sapiens; method in brief: as §1
HeLa [25] = test: Tested for effect of compound on Sub-G1 cell cycle phase and apoptosis in HeLa cells at a dose of 10E-6 for 48 hr; type: functional, Homo sapiens; method in brief: as §1
HeLa [26] = test: Tested for effect of compound on S cell cycle phase and apoptosis in HeLa cells at a dose of 10E-6 for 72 hr; type: functional, Homo sapiens; method in brief: as §1
HeLa [27] = test: Tested for effect of compound on G2/M cell cycle phase and apoptosis in HeLa cells at a dose of 10E-6 for 48 hr; type: functional, Homo sapiens; method in brief: as §2
HeLa [28] = test: Tested for effect of compound on G2/M cell cycle phase and apoptosis in HeLa cells at a dose of 10E-7 for 24 hr; type: functional, Homo sapiens; method in brief: as §1
HeLa [29] = test: Tested for effect of compound on Sub-G1 cell cycle phase and apoptosis in HeLa cells at a dose of 10E-7 for 24 hr; type: functional, Homo sapiens; method in brief: as §1
HeLa [30] = test: Tested for effect of compound on G2/M cell cycle phase and apoptosis in HeLa cells at a dose of 10E-7 for 72 hr; type: functional, Homo sapiens; method in brief: as §1
HeLa [31] = test: Tested for effect of compound on G0/G1 cell cycle phase and apoptosis in HeLa cells at a dose of 10E-7 for 24 hr; type: functional, Homo sapiens; method in brief: as §2
HeLa [32] = test: Tested for effect of compound on G0/G1 cell cycle phase and apoptosis in HeLa cells at a dose of 10E-6 for 72 hr; type: functional, Homo sapiens; method in brief: as §2
HeLa [33] = test: Tested for effect of compound on S cell cycle phase and apoptosis in HeLa cells at a dose of 10E-8 for 72 hr; type: functional, Homo sapiens; method in brief: as §1
HeLa [34] = test: Tested for effect of compound on G0/G1 cell cycle phase and apoptosis in HeLa cells at a dose of 10E-8 for 24 hr; type: functional, Homo sapiens; method in brief: as §2
HeLa [35] = test: Tested for effect of compound on G2/M cell cycle phase and apoptosis in HeLa cells at a dose of 10E-8 for 24 hr; type: functional, Homo sapiens; method in brief: as §1
HeLa [36] = test: Tested for effect of compound on Sub-G1 cell cycle phase and apoptosis in HeLa cells at a dose of 10E-8 for 48 hr; type: functional, Homo sapiens; method in brief: as §1
HeLa [37] = test: Tested for effect of compound on Sub-G1 cell cycle phase and apoptosis in HeLa cells at a dose of 10E-8 for 72 hr; type: functional, Homo sapiens; method in brief: as §1

Compound: CCC/N=C/C1=Cc2cc3c(cc2C(c2cc(OC)c(OC)c(OC)c2)[C@@H]1C(=O)OC)OCO3 (some centres undefined)
- IC50 (A549; Homo sapiens, A549): 110 nM
- IC50 (HT-29; Homo sapiens, HT-29): 10 nM
- Selectivity index [1]: 110
- IC50 (P388): 1100 nM

Compound: CC/N=C/C1=Cc2cc3c(cc2[C@@H](c2cc(OC)c(OC)c(OC)c2)[C@@H]1C(=O)OC)OCO3 (stereo in doubt; 11)
- IC50 (A549; a549): 110 nM
- IC50 (HT-29; ht-29): 34 nM

Compound: CC/N=C/C1=Cc2c(cc3c(c2OC)OCO3)C(c2cc(OC)c(OC)c(OC)c2)[C@@H]1C(=O)OC (some centres undefined)
- IC50 (SK-MEL-28): 1000 nM
- IC50 (A549; Homo sapiens, A549): > 10000 nM
- IC50 (HT-29; Homo sapiens, HT-29): 100 nM

Compound: COC(=O)[C@@H]1C(/C=N/c2ccc(OC)cc2)=Cc2cc3c(cc2C1c1cc(OC)c(OC)c(OC)c1)OCO3 (some centres undefined)
- Activity (HeLa [2]): 13.6%
- Activity (HeLa [3]): 25.5%
- Activity (HeLa [4]): 18.8%
- Activity (HeLa [5]): 5.2%
- Activity (HeLa [6]): 6.2%
- Activity (HeLa [7]): 35.1%
- IC50 (A549; Homo sapiens, A549): 94 nM
- IC50 (HT-29; Homo sapiens, HT-29): 9.4 nM
- Activity (HeLa [8]): 1.4%
- Activity (HeLa [9]): 26.6%
- Activity (HeLa [10]): 5.3%
- Activity (HeLa [11]): 10.4%
- Activity (HeLa [12]): 15.1%
- Activity (HeLa [13]): 7.7%
- Selectivity index [1]: 100
- Activity (HeLa [14]): 2%
- Activity (HeLa [15]): 80.9%
- Activity (HeLa [16]): 15.3%
- Activity (HeLa [17]): 6%
- Activity (HeLa [18]): 57.5%
- Activity (HeLa [19]): 1.9%
- Activity (HeLa [20]): 20.9%
- Activity (HeLa [21]): 27.1%
- Activity (HeLa [22]): 90.8%
- Activity (HeLa [23]): 59.3%
- Activity (HeLa [24]): 49.4%
- Activity (HeLa [25]): 25.3%
- IC50 (P388): 940 nM
- Activity (HeLa [26]): 20.8%
- Activity (HeLa [27]): 47.8%
- Activity (HeLa [28]): 46.1%
- Activity (HeLa [29]): 1.6%
- Activity (HeLa [30]): 24.2%
- Activity (HeLa [31]): 33.5%
- Activity (HeLa [32]): 19.4%
- Activity (HeLa [33]): 11.4%
- Activity (HeLa [34]): 55.1%
- Activity (HeLa [35]): 28.2%
- Activity (HeLa [36]): 1.9%
- Activity (HeLa [37]): 2.7%

Compound: COC(=O)[C@@H]1C(/C=N/c2cc(OC)c(OC)c(OC)c2)=Cc2cc3c(cc2C1c1cc(OC)c(OC)c(OC)c1)OCO3 (some centres undefined)
- IC50 (SK-MEL-28): 420 nM
- IC50 (A549; Homo sapiens, A549): 210 nM
- IC50 (HT-29; Homo sapiens, HT-29): 21 nM
- Selectivity index [1]: 40
- IC50 (P388): 850 nM

Compound: COC(=O)[C@@H]1C(/C=N/c2cc(C)c(C)cc2N)=Cc2cc3c(cc2C1c1cc(OC)c(OC)c(OC)c1)OCO3 (some centres undefined)
- IC50 (SK-MEL-28): 900 nM
- IC50 (A549; Homo sapiens, A549): 900 nM
- IC50 (HT-29; Homo sapiens, HT-29): 200 nM
- Selectivity index [1]: 4.5
- IC50 (P388): 900 nM

Compound: COC(=O)[C@@H]1C(/C=N/c2ccccc2)=Cc2cc3c(cc2C1c1cc(OC)c(OC)c(OC)c1)OCO3 (some centres undefined)
- IC50 (SK-MEL-28): 1200 nM
- IC50 (A549; Homo sapiens, A549): 20 nM
- IC50 (HT-29; Homo sapiens, HT-29): 20 nM
- Selectivity index [1]: 25
- IC50 (P388): 500 nM

Compound: CC/N=C/C1=Cc2cc3c(cc2[C@@H](c2cc(OC)c(OC)c(OC)c2)[C@@H]1C(=O)OC)OCO3 (stereo in doubt; 5)
- IC50 (SK-MEL-28): 22 nM
- IC50 (A549; a549): 22 nM
- IC50 (HT-29; ht-29): 2.2 nM
- Selectivity index [1]: 500
- IC50 (P388): 1100 nM
